Assays:
SK-BR-3 [1] = assay: Cell cycle arrest in human SK-BR-3 cells assessed as accumulation at G1 phase at 5 uM after 18 hrs using propidium iodide staining by FACS analysis; format: functional
Procedure, shortened: (§1)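 SKBR-3 cells in RPMI1640 with 10% heat-inactivated FBS at 37 °C and 5% CO₂ were treated for the stated times. Cells were fixed overnight in 70% EtOH at −20 °C, then stained with propidium iodide buffer (38 mM sodium citrate pH 7.5, 69 µM PI, 120 µg/mL RNase A) for 15 min at room temperature in the dark. Up to 1×10⁴ gated cells were analyzed by flow cytometry, giving percent distribution per phase.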

SK-BR-3 [2] = assay: Cell cycle arrest in human SK-BR-3 cells assessed as accumulation at G2/M phase at 5 uM after 18 hrs using propidium iodide staining by FACS analysis; format: functional; procedure, shortened: as §1
[3] = AUC (0 to t) in Sprague-Dawley rat at 20 mg/kg, ip; format: ADME, organism-based; parameters: dose 20 mg/kg, route intraperitoneal; settings: plasma
Procedure, shortened: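 Male Sprague–Dawley rats (300–350 g), n=3, fasted overnight with water available, given a single 20 mg/kg i.p. dose in PBS with 0.1% Tween80 and 20% DMSO. Blood drawn into heparinized tubes at 0, 0.25, 0.5, 1, 2, 4, 8 and 24 h. Plasma measured by LC-MS/MS against an internal standard. Parameters from non-compartmental analysis.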

SK-BR-3 [4] = assay: Cell cycle arrest in human SK-BR-3 cells assessed as accumulation at S phase at 0.25 uM after 6 hrs using propidium iodide staining by FACS analysis; format: functional
NCI-H460 = assay: Growth inhibition of human NCI-H460 cells after 48 hrs by SRB assay; format: functional
SK-BR-3 [5] = assay: Cell cycle arrest in human SK-BR-3 cells assessed as accumulation at G2/M phase at 0.50 uM after 18 hrs using propidium iodide staining by FACS analysis; format: functional; procedure, shortened: as §1
[6] = Mean residence time (0 to t) in Sprague-Dawley rat at 20 mg/kg, ip; format: ADME, organism-based; parameters: dose 20 mg/kg, route intraperitoneal; settings: in vivo
Procedure, shortened: (§2)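 Male Sprague–Dawley rats (300–350 g, n=3), fasted overnight with water allowed. Single 20 mg/kg i.p. dose in PBS with 0.1% Tween80 and 20% DMSO. Blood taken from saphenous and femoral veins into heparinized tubes at 0, 0.25, 0.5, 1, 2, 4, 8 and 24 h. Plasma quantified by LC-MS/MS (MRM, 483.3→404.3) after tert-butyl methyl ether/hexane extraction. Parameters derived non-compartmentally.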

SK-BR-3 [7] = assay: Cell cycle arrest in human SK-BR-3 cells assessed as accumulation at S phase at 0.10 uM after 12 hrs using propidium iodide staining by FACS analysis; format: functional; procedure, shortened: as §1
SF-295 = assay: Growth inhibition of human SF295 cells after 48 hrs by SRB assay; format: functional
T47D = assay: Growth inhibition of human T47D cells after 48 hrs by SRB assay; format: functional
SK-BR-3 [8] = assay: Cell cycle arrest in human SK-BR-3 cells assessed as accumulation at G1 phase at 0.25 uM after 12 hrs using propidium iodide staining by FACS analysis; format: functional; procedure, shortened: as §1
SK-BR-3 [9] = assay: Cell cycle arrest in human SK-BR-3 cells assessed as accumulation at G1 phase at 0.25 uM after 3 hrs using propidium iodide staining by FACS analysis; format: functional; procedure, shortened: as §1
UACC-62 = assay: Growth inhibition of human UACC62 cells after 48 hrs by SRB assay; format: functional
SK-BR-3 [10] = assay: Cell cycle arrest in human SK-BR-3 cells assessed as accumulation at Sub-G1 phase at 5 uM after 12 hrs using propidium iodide staining by FACS analysis; format: functional
SN12C = assay: Growth inhibition of human SN12C cells after 48 hrs by SRB assay; format: functional
SK-BR-3 [11] = assay: Cell cycle arrest in human SK-BR-3 cells assessed as accumulation at G2/M phase at 0.25 uM after 24 hrs using propidium iodide staining by FACS analysis; format: functional; procedure, shortened: as §1
Mus musculus = assay: Acute toxicity in nude mouse assessed as body weight loss at 100 to 400 mg/kg administered as single dose measured after 2 weeks; format: organism-based; parameters: dose 100-400 mg/kg; settings: in vivo, 336 h
SK-MEL-28 = assay: Growth inhibition of human SK-MEL-28 cells after 48 hrs by SRB assay; format: functional
SK-BR-3 [12] = assay: Cell cycle arrest in human SK-BR-3 cells assessed as accumulation at G2/M phase at 5 uM after 12 hrs using propidium iodide staining by FACS analysis; format: functional; procedure, shortened: as §1
LOX IMVI = assay: Growth inhibition of human LOXIMVI cells after 48 hrs by SRB assay; format: functional
KM12 = assay: Growth inhibition of human KM12 cells after 48 hrs by SRB assay; format: functional
SK-MEL-2 = assay: Growth inhibition of human SK-MEL-2 cells after 48 hrs by SRB assay; format: functional
SK-BR-3 [13] = assay: Cell cycle arrest in human SK-BR-3 cells assessed as accumulation at S phase at 0.10 uM after 6 hrs using propidium iodide staining by FACS analysis; format: functional; procedure, shortened: as §1
OVCAR-3 = assay: Growth inhibition of human OVCAR3 cells after 48 hrs by SRB assay; format: functional
[14] = Tmax in Sprague-Dawley rat plasma at 20 mg/kg, ip; format: ADME, organism-based; parameters: dose 20 mg/kg, route intraperitoneal; procedure, shortened: as §2
SF-539 = assay: Growth inhibition of human SF539 cells after 48 hrs by SRB assay; format: functional
SK-BR-3 [15] = assay: Cell cycle arrest in human SK-BR-3 cells assessed as accumulation at G2/M phase at 0.10 uM after 3 hrs using propidium iodide staining by FACS analysis; format: functional; procedure, shortened: as §1
OVCAR-4 = assay: Growth inhibition of human OVCAR4 cells after 48 hrs by SRB assay; format: functional
HCT-15 = assay: Growth inhibition of human HCT15 cells after 48 hrs by SRB assay; format: functional
BT-549 = assay: Growth inhibition of human BT549 cells after 48 hrs by SRB assay; format: functional
[16] = read-out: LC50 (the source's name)

Compound: Cc1ccc(C)c(COc2cc(NC(=O)c3ccc4c(c3)OCO4)ccc2N(C)S(C)(=O)=O)c1
- Activity (SK-BR-3 [1]): 63.55%
- Activity (SK-BR-3 [2]): 21.8%
- AUC(0-t) [3]: 16300 ng·h/mL
- Activity (SK-BR-3 [4]): 14.95%
- growth inhibition (GI) (NCI-H460): Dose-dependent effect
- GI50 (NCI-H460; NCI-H460, 48 h): 184 nM
- TGI (NCI-H460; NCI-H460, 48 h): 744 nM
- CC50 (NCI-H460; NCI-H460, 48 h, read-out: LC50 (the source's name)): > 100000 nM
- Activity (SK-BR-3 [5]): 22.27%
- MRT last [6]: 6 h
- Activity (SK-BR-3 [7]): 8.17%
- growth inhibition (GI) (SF-295): Dose-dependent effect
- GI50 (SF-295; SF-295, 48 h): 98.3 nM
- TGI (SF-295; SF-295, 48 h): 626 nM
- CC50 (SF-295; SF-295, 48 h, read-out: LC50 (the source's name)): > 100000 nM
- GI50 (T47D): 682 nM
- TGI (T47D): > 100000 nM
- growth inhibition (GI) (T47D): Dose-dependent effect
- CC50 (T47D; [16]): > 100000 nM
- Activity (SK-BR-3 [8]): 73.62%
- Activity (SK-BR-3 [9]): 69.63%
- growth inhibition (GI) (UACC-62): Dose-dependent effect
- GI50 (UACC-62; UACC-62, 48 h): 414 nM
- TGI (UACC-62; UACC-62, 48 h): > 100000 nM
- CC50 (UACC-62; UACC-62, 48 h, read-out: LC50 (the source's name)): > 100000 nM
- Activity (SK-BR-3 [10]): 9.76%
- GI50 (SN12C): 472 nM
- TGI (SN12C): > 100000 nM
- growth inhibition (GI) (SN12C): Dose-dependent effect
- CC50 (SN12C; [16]): > 100000 nM
- Activity (SK-BR-3 [11]): 22.53%
- Activity (Mus musculus): Non-toxic
- growth inhibition (GI) (SK-MEL-28): Dose-dependent effect
- GI50 (SK-MEL-28; SK-MEL-28, 48 h): 692 nM
- TGI (SK-MEL-28; SK-MEL-28, 48 h): > 100000 nM
- CC50 (SK-MEL-28; SK-MEL-28, 48 h, read-out: LC50 (the source's name)): > 100000 nM
- Activity (SK-BR-3 [12]): 20.54%
- GI50 (LOX IMVI): 66.6 nM
- TGI (LOX IMVI): > 100000 nM
- growth inhibition (GI) (LOX IMVI): Dose-dependent effect
- CC50 (LOX IMVI; [16]): > 100000 nM
- growth inhibition (GI) (KM12): Dose-dependent effect
- GI50 (KM12; KM12, 48 h): 85.5 nM
- TGI (KM12; KM12, 48 h): 1130 nM
- CC50 (KM12; KM12, 48 h, read-out: LC50 (the source's name)): > 100000 nM
- growth inhibition (GI) (SK-MEL-2): Dose-dependent effect
- GI50 (SK-MEL-2; SK-MEL-2, 48 h): 89.7 nM
- TGI (SK-MEL-2; SK-MEL-2, 48 h): 616 nM
- CC50 (SK-MEL-2; SK-MEL-2, 48 h, read-out: LC50 (the source's name)): > 100000 nM
- Activity (SK-BR-3 [13]): 15.84%
- growth inhibition (GI) (OVCAR-3): Dose-dependent effect
- TGI (OVCAR-3; OVCAR-3, 48 h): 166 nM
- Tmax [14]: 2 h
- growth inhibition (GI) (SF-539): Dose-dependent effect
- GI50 (SF-539; SF-539, 48 h): 125 nM
- CC50 (SF-539; SF-539, 48 h, read-out: LC50 (the source's name)): > 100000 nM
- Activity (SK-BR-3 [15]): 8.83%
- growth inhibition (GI) (OVCAR-4): Dose-dependent effect
- TGI (OVCAR-4; OVCAR-4, 48 h): > 100000 nM
- CC50 (OVCAR-4; OVCAR-4, 48 h, read-out: LC50 (the source's name)): > 100000 nM
- growth inhibition (GI) (HCT-15): Dose-dependent effect
- GI50 (HCT-15; HCT-15, 48 h): 289 nM
- TGI (HCT-15; HCT-15, 48 h): > 100000 nM
- CC50 (HCT-15; HCT-15, 48 h, read-out: LC50 (the source's name)): > 100000 nM
- growth inhibition (GI) (BT-549): Dose-dependent effect
- GI50 (BT-549; BT-549, 48 h): 656 nM
- TGI (BT-549; BT-549, 48 h): > 100000 nM
- CC50 (BT-549; BT-549, 48 h, read-out: LC50 (the source's name)): > 100000 nM
